# Source: paper PMC6467728 (Journal of medicinal chemistry, 2019)
# Entries after “also recorded” stand apart in the source; their conditions may differ. Like-named read-outs stand apart in the source and are kept apart here.
# Key:
# hIP6K2 = target: T1, hIP6K2 (Homo sapiens, UniProt Q9UHH9); assay: hIP6K2 Adapta TR-FRET kinase assay; assay type: biochemical; conditions: for fold higher IC50 against hIP6K2 compared to 3: relative to compound 3; for fold higher IC50 against hIP6K2 compared to 5: relative to compound 5
# T1 sequence (Q9UHH9 1-426): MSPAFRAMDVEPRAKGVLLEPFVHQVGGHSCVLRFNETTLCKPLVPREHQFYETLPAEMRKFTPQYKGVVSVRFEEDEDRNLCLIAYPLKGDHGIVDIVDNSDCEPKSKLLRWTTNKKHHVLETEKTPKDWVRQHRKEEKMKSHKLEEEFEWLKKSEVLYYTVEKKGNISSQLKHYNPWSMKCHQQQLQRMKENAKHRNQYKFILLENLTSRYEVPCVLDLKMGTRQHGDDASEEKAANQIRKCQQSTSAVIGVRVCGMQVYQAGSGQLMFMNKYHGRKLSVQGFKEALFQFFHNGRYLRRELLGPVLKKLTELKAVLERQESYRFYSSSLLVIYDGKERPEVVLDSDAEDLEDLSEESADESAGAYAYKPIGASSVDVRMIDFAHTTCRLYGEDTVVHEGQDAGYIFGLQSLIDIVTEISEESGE
# hIPMK = hIPMK (Homo sapiens, UniProt Q8NFU5); assay: hIPMK Adapta TR-FRET kinase assay; assay type: biochemical; conditions: for fold higher IC50 (reduction in inhibitory activity) against hIPMK compared to 2: relative to compound 2
# Sequence of hIPMK (Q8NFU5 whole entry): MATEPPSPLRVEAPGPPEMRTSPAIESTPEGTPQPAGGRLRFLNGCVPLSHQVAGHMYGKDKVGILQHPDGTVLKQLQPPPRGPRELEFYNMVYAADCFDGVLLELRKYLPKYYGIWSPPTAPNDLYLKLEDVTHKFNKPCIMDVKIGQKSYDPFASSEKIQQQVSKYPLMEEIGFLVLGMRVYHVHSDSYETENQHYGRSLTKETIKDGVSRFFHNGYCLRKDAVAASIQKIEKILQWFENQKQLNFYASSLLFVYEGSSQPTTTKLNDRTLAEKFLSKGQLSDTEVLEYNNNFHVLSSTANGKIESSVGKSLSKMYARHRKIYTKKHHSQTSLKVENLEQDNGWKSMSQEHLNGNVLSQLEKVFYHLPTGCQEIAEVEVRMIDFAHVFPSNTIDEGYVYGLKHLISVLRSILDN
# [1] = test system: IP6K / IPMK activity (InsP7, InsP5, InsP6 levels) in HCT116 cells; assay type: cell-based, human
# [2] = test system: IP6K activity (InsP levels) in HEK293 cells; assay: HPLC analysis of InsP5, InsP6 and InsP7 levels in HEK293 cells; assay type: cell-based; conditions: HEK293, 2.5 µM, 3.5 h
# Summary of the method: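 HEK293 cells were labeled with [³H]inositol (20 µCi/ml), then treated 3.5 h with 2.5 µM test compound in DMSO (0.1% final) or vehicle. Cells were quenched with perchloric acid, and extracted [³H]InsP5, InsP6 and InsP7 were resolved by CarboPac HPLC. Values are means ± standard errors, n=3; one-way ANOVA (Dunnett) vs DMSO control.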
# [3] = test system: AKT activity in 3T3-L1 preadipocytes; assay: AKT activity; assay type: cell-based; conditions: 3 h
# Summary of the method: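 Lysates were made in ice-cold Tris-HCl pH 7.4/NaCl/1% Triton X-100 with protease-phosphatase inhibitors and cleared at 4 °C. Blots of 20 µg protein were probed for p-AKT T308 and total AKT. Ratios were normalized to the per-gel sum; n=3, Dunnett ANOVA vs DMSO.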
# [4] = test system: AKT activity in HCT116 cells; assay: AKT activity; assay type: cell-based, human; conditions: 3 h
# Summary of the method: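 HCT116 cells, 1 day post-confluent, were exposed 3 h to 10 µM TNP, 2.5 µM test compound or DMSO vehicle (0.1% final). Cells were PBS-washed and lysed in cold Tris-HCl pH 7.4 buffer with 1% Triton X-100 plus protease-phosphatase inhibitors. Blots of 20 µg protein were probed for T308 p-AKT and total AKT. The p-AKT/total ratio was normalized to the gel sum; means ± standard errors, n=5, Dunnett ANOVA.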
# [5] = cited from earlier work
# IP6K = conditions: prior report; cited from earlier work
smiles,measurement,setting,value
"O=c1cc(-c2ccc(O)c(O)c2)oc2cccc(O)c12 [Compound 9, 5,3’,4’-Trihydroxyflavone]",fold higher IC50 against hIP6K2 compared to 3,hIP6K2,6 fold
"O=C1C[C@@H](c2ccc(O)c(O)c2)Oc2cc(O)cc(O)c21 [Compound 16, Eriodictyol]",fold loss of activity against hIPMK compared to 3,hIPMK; relative to compound 3,> 5.5 fold
same,fold higher IC50 against hIP6K2 compared to 3,hIP6K2,19 fold
"COc1cc(O)c2c(=O)c(O)c(-c3ccc(O)c(O)c3)oc2c1 [Compound 11, Rhamnetin]",fold higher IC50 (reduction in inhibitory activity) against hIPMK compared to 2,hIPMK,6 fold
same,fold higher IC50 against hIP6K2 compared to 2,hIP6K2; relative to compound 2,2.6 fold
same,fold increase in selectivity for hIP6K2 (vs hIPMK) compared to 2,hIP6K2; relative to compound 2,2.4 fold
same,effect on InsP5 levels,"[1]; HCT116, 2.5 µM, 3.5 hr",not significantly affected
same,effect on InsP6 levels,"[1]; HCT116, 2.5 µM, 3.5 hr",not significantly affected
same,effect on InsP7 synthesis / levels,"[1]; HCT116, 2.5 µM, 3.5 hr",inability of 11 to reduce InsP7
"O=C1C[C@@H](c2ccc(O)cc2)Oc2cc(O)cc(O)c21 [Compound 17, Naringenin]",fold higher IC50 against hIP6K2 compared to 5,hIP6K2,at least 4 fold
"O=c1cc(-c2ccc(O)c(O)c2)oc2cc(O)cc(O)c12 [Compound 3, Luteolin]",fold higher IC50 (reduction in inhibitory activity) against hIPMK compared to 2,hIPMK,2.4- to 3 fold
same,effect on InsP5 levels,[2],not affected
same,effect on InsP6 levels,[2],not affected
same,effect on InsP7 levels,[2],reduced InsP7 levels
same,effect upon AKT activity (p-AKT T308 / total AKT),"[3]; 3T3-L1, 2.5 µM",increased
same,effect upon AKT activity (p-AKT T308 / total AKT),"[4]; HCT116, 2.5 µM",did not observe any statistically-significant effect
same,fold higher IC50 against hIP6K2 compared to 2,hIP6K2; relative to compound 2,1.9 fold
same,effect on InsP7 synthesis / levels,"[1]; HCT116, 2.5 µM, 3.5 hr",inhibited InsP7 synthesis
"COc1cc(O)c2c(=O)cc(-c3ccc(O)cc3)oc2c1 [Compound 10, Genkwanin]",fold higher IC50 against hIP6K2 compared to 5,hIP6K2,3 fold
"O=c1cc(-c2ccc(O)cc2)oc2cc(O)cc(O)c12 [Compound 5, Apigenin]",fold higher IC50 against hIP6K2 compared to 2,hIP6K2; relative to compound 2,10 fold
"COc1cc(-c2oc3cc(O)cc(O)c3c(=O)c2O)ccc1O [Compound 6, Isorhamnetin]",effect on InsP5 levels,"[1]; HCT116, 2.5 µM, 3.5 hr",not significantly affected
same,effect on InsP6 levels,"[1]; HCT116, 2.5 µM, 3.5 hr",not significantly affected
same,effect on InsP7 synthesis / levels,"[1]; HCT116, 2.5 µM, 3.5 hr",inhibited InsP7 synthesis
"O=c1c(O)c(-c2ccc(O)cc2)oc2cc(O)cc(O)c12 [Compound 4, Kaempferol]",fold higher IC50 (reduction in inhibitory activity) against hIPMK compared to 2,hIPMK,2 fold
same,fold higher IC50 against hIP6K2 compared to 2,hIP6K2; relative to compound 2,3.6 fold
same,effect on InsP5 levels,"[1]; HCT116, 2.5 µM, 3.5 hr",not significantly affected
same,effect on InsP6 levels,"[1]; HCT116, 2.5 µM, 3.5 hr",not significantly affected
same,effect on InsP7 synthesis / levels,"[1]; HCT116, 2.5 µM, 3.5 hr",inhibited InsP7 synthesis
"COc1ccc(-c2cc(=O)c3c(O)cc(O)cc3o2)cc1O [Compound 7, Diosmetin]",effect on InsP5 levels,[2],not affected
same,effect on InsP6 levels,[2],not affected
same,effect on InsP7 levels,[2],reduced InsP7 levels
same,effect upon AKT activity (p-AKT T308 / total AKT),"[3]; 3T3-L1, 2.5 µM",increased
same,effect upon AKT activity (p-AKT T308 / total AKT),"[4]; HCT116, 2.5 µM",did not observe any statistically-significant effect
same,effect on InsP7 synthesis / levels,"[1]; HCT116, 2.5 µM, 3.5 hr",inhibited InsP7 synthesis; also recorded: most effective inhibitor of InsP7 levels
same,effect on InsP5,"[1]; HCT116, 2.5 µM, time course",no effect
same,effect on InsP6,"[1]; HCT116, 2.5 µM, time course",did not significantly alter
same,effect on InsP7 synthesis,"[1]; HCT116, 2.5 µM, time course",most sustained inhibition of InsP7 synthesis
same,reduction in IP6K activity,"[1]; intact HCT116 cells, 2.5 µM",> 70%
"O=[N+]([O-])c1ccc(CNc2nc(NCc3cccc(C(F)(F)F)c3)nc3[nH]cnc23)cc1 [TNP, N2-(m-(trifluoromethyl)benzyl) N6-(p-nitrobenzyl)purine, reference compound]",effect upon AKT activity (p-AKT T308 / total AKT),"[3]; 3T3-L1, 1 µM TNP",increased
same,effect upon AKT activity (p-AKT T308 / total AKT),"[4]; HCT116, 10 µM TNP",did not affect AKT activity
"O=c1c(O)c(-c2ccc(O)c(O)c2)oc2cc(O)cc(O)c12 [Compound 2, Quercetin]",effect on InsP5 levels,[2],not affected
same,effect on InsP6 levels,[2],not affected
same,effect on InsP7 levels,[2],reduced InsP7 levels
same,effect upon AKT activity (p-AKT T308 / total AKT),"[3]; 3T3-L1, 2.5 µM",increased
same,concentration recorded in the human small intestine and colon,[5],2500 nM
same,concentration in serum,[5]; even after dietary supplementation,≤ 1000 nM
same,inhibition of IP6K,IP6K,no inhibitory effect was observed
same,effect upon AKT activity (p-AKT T308 / total AKT),"[4]; HCT116, 2.5 µM",did not observe any statistically-significant effect
same,effect on InsP7 synthesis / levels,"[1]; HCT116, 2.5 µM, 3.5 hr",inhibited InsP7 synthesis
same,effect on InsP5,"[1]; HCT116, 2.5 µM, time course",without significantly impacting
same,effect on InsP6,"[1]; HCT116, 2.5 µM, time course",without significantly impacting
same,reduction of InsP7 levels,"[1]; HCT116, 2.5 µM, time course",50 – 70%
same,time of greatest diminution in cellular InsP7 content,"[1]; HCT116, 2.5 µM, time course",30 min
same,total DPM of InsP7 peak,"[1]; HCT116, 10 μM, 3.5 h, representative HPLC, control 2160",195 DPM
same,total DPM of InsP5 peak,"[1]; HCT116, 10 μM, 3.5 h, representative HPLC, control 14677","10,989 DPM"
same,total DPM of InsP6 peak,"[1]; HCT116, 10 μM, 3.5 h, representative HPLC, control 36,327",39521 DPM
same,effect on InsP6 levels,"[1]; HCT116, 10 µM, 3.5 hr",not affected
same,reduction of InsP5 levels,"[1]; HCT116, 10 µM, 3.5 hr",approx. 25%
same,"effect on InsP7 levels, dose dependence","[1]; HCT116, 1–10 µM, 3.5 hr",dose-dependent reductions in InsP7 levels
"O=c1c(O)c(-c2cc(O)c(O)c(O)c2)oc2cc(O)cc(O)c12 [Compound 1, Myricetin]",inhibition of IP6K,IP6K,inhibitor
same,effect on InsP5 levels,"[1]; HCT116, 2.5 µM, 3.5 hr",not significantly affected
same,effect on InsP6 levels,"[1]; HCT116, 2.5 µM, 3.5 hr",not significantly affected
same,effect on InsP7 synthesis / levels,"[1]; HCT116, 2.5 µM, 3.5 hr",inhibited InsP7 synthesis; also recorded: only slightly altered InsP7 levels
